Measured values published in ChEMBL document CHEMBL1123250, “Chloroalanyl antibiotic peptides: antagonism of their antimicrobial effects by L-alanine and L-alanyl peptides in gram-negative bacteria” (1986).
In brackets after ≈: the same amount, converted by molar mass. Several values for one entry are separate records, joined by “and”; a condition that tells them apart may be missing. Equal values may be shown once.

Key:
[1] = target: Alanine racemase, biosynthetic (Escherichia coli K-12) (UniProt P0A6B4); experiment: (§1) Compound was tested for enzyme activity at a concentration of 100 ug/mL against alanine racemase; per mg of protein
Chain of Alanine racemase, biosynthetic (Escherichia coli K-12) (P0A6B4 whole entry): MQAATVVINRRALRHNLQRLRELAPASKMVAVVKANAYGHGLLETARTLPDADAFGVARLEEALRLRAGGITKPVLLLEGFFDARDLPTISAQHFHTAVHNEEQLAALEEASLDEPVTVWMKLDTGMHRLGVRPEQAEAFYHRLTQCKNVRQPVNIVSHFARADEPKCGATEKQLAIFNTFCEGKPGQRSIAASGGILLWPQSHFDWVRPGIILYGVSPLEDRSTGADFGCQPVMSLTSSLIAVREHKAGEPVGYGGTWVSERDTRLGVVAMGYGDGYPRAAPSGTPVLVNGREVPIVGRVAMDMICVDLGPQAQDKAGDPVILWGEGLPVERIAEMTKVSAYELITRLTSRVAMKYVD
In short: (§2)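 E. coli JSR-0 was grown at 37 °C in Davis-Mingioli medium with Met and Pro (50 µg/mL each) and Leu, Ile and Val (100 µg/mL each), plus 5% sucrose or 500 µg/mL L-Ala. Agent was added at about 100 Klett units, with 30 min more shaking. Cells were washed in phosphate/EDTA/PLP buffer pH 8.0 and sonicated. D→L racemase was coupled to L-alanine dehydrogenase (10 mM D-Ala, 5 mM NAD+, CHES pH 9.0, 37 °C), reading NADH at 340 nm.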

[2] = target: Alanine racemase, biosynthetic (Escherichia coli K-12) (UniProt P0A6B4); experiment: as §1; in short: as §2; remark: listed apart in the source
[3] = system: Escherichia coli; experiment: Compound was tested for antibacterial activity at a concentration of 50 ug/mL against Escherichia coli ATCC; type: functional
In short: (§3)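 Agar dilution in defined peptide susceptibility agar with L-Ala or L-Ala-L-Ala added at 25, 50, 100 or 500 µg/mL, and peptide in serial 2-fold dilutions. Inocula were grown overnight in the liquid susceptibility medium and diluted to about 1 x 10^7 cfu/mL, then replicator-spotted. Plates were incubated overnight at 37 °C. MIC was the lowest concentration allowing fewer than 10 colonies at 16-18 h.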

[4] = system: Escherichia coli; experiment: Compound was tested for antibacterial activity at a concentration of 50 ug/mL against Escherichia coli JSR-O; type: functional; in short: as §3
[5] = system: Escherichia coli; experiment: Compound was tested for antibacterial activity at a concentration of 500 ug/mL against Escherichia coli ATCC; type: functional; in short: as §3
[6] = system: Escherichia coli; experiment: Compound was tested for antibacterial activity at a concentration of 500 ug/mL against Escherichia coli JSR-O; type: functional; in short: as §3
[7] = system: Escherichia coli; experiment: Compound was tested for antibacterial activity against Escherichia coli; type: functional
In short: (§4)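 Agar dilution MIC on defined peptide susceptibility agar. Inoculum made by growing overnight in liquid peptide susceptibility medium, then diluting to about 1 × 10^7 cfu/mL. Applied by Steers replicator to plates carrying serial 2-fold peptide dilutions. Incubated overnight at 37 °C. MIC = lowest concentration allowing growth of fewer than 10 colonies after 16-18 h.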

[8] = system: Escherichia coli; experiment: Compound was tested for antibacterial activity against Escherichia coli JSR-O at a concentration of 25 ug/mL; type: functional; in short: as §3
[9] = system: Escherichia coli; experiment: Compound was tested for antibacterial activity at a concentration of 100 ug/mL against Escherichia coli JSR-O; type: functional; in short: as §3
[10] = system: Escherichia coli; experiment: (§5) Compound was tested for antibacterial activity at a concentration of 25 ug/mL against Escherichia coli ATCC; type: functional; in short: as §3
[11] = system: Escherichia coli; experiment: (§6) Compound was tested for antibacterial activity at a concentration of 25 ug/mL against Escherichia coli JSR-O; type: functional; in short: as §3
[12] = system: Escherichia coli; experiment: as §6; type: functional; in short: as §3; remark: listed apart in the source
[13] = system: Klebsiella aerogenes; experiment: Compound was tested for antibacterial activity against Enterobacter aerogenes at a concentration of 25 ug/mL; type: functional; in short: as §3
[14] = system: Klebsiella aerogenes; experiment: (§7) Compound was tested for antibacterial activity at a concentration of 25 ug/mL against Enterobacter aerogenes; type: functional; in short: as §3
[15] = system: Klebsiella aerogenes; experiment: as §7; type: functional; in short: as §3; remark: listed apart in the source
[16] = system: Klebsiella aerogenes; experiment: Compound was tested for antibacterial activity at a concentration of 50 ug/mL against Enterobacter aerogenes; type: functional; in short: as §3
[17] = system: Enterobacter cloacae; experiment: Compound was tested for antibacterial activity at a concentration of 25 ug/mL against Enterobacter cloacae; type: functional; in short: as §3
[18] = system: Enterobacter cloacae; experiment: Compound was tested for antibacterial activity at a concentration of 50 ug/mL against Enterobacter cloacae; type: functional; in short: as §3
[19] = system: Enterobacter cloacae; experiment: Compound was tested for antibacterial activity at a concentration of 500 ug/mL against Enterobacter cloacae; type: functional; in short: as §3
[20] = system: Shigella flexneri; experiment: Compound was tested for antibacterial activity against Shigella flexneri; type: functional; in short: as §4
[21] = system: Shigella flexneri; experiment: Compound was tested for antibacterial activity against Shigella flexneri at a concentration of 25 ug/mL; type: functional; in short: as §3
[22] = system: Shigella flexneri; experiment: (§8) Compound was tested for antibacterial activity at a concentration of 25 ug/mL against Shigella flexneri; type: functional; in short: as §3
[23] = system: Shigella flexneri; experiment: as §8; type: functional; in short: as §3; remark: listed apart in the source
[24] = system: Shigella flexneri; experiment: Compound was tested for antibacterial activity at a concentration of 50 ug/mL against Shigella flexneri; type: functional; in short: as §3
[25] = system: Shigella flexneri; experiment: Compound was tested for antibacterial activity at a concentration of 500 ug/mL against Shigella flexneri; type: functional; in short: as §3
[26] = system: Staphylococcus aureus; experiment: (§9) Compound was tested for antibacterial activity at a concentration of 25 ug/mL against Staphylococcus aureus; type: functional; in short: as §3
[27] = system: Staphylococcus aureus; experiment: as §9; type: functional; in short: as §3; remark: listed apart in the source
[28] = system: Staphylococcus aureus; experiment: Compound was tested for antibacterial activity at a concentration of 50 ug/mL against Staphylococcus aureus; type: functional; in short: as §3
[29] = system: Enterococcus faecalis; experiment: Compound was tested for antibacterial activity at a concentration of 100 ug/mL against Streptococcus faecalis; type: functional; in short: as §3
[30] = system: Enterococcus faecalis; experiment: (§10) Compound was tested for antibacterial activity at a concentration of 25 ug/mL against Streptococcus faecalis; type: functional; in short: as §3
[31] = system: Enterococcus faecalis; experiment: as §10; type: functional; in short: as §3; remark: listed apart in the source
[32] = system: Enterococcus faecalis; experiment: Compound was tested for antibacterial activity at a concentration of 50 ug/mL against Streptococcus faecalis; type: functional; in short: as §3
[33] = system: Streptococcus agalactiae; experiment: Compound was tested for antibacterial activity against Streptococcus agalactiae; type: functional
In short: (§11)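 Inoculum made from colonies grown overnight on chocolate or blood agar, resuspended in liquid medium to 10' cfu/mL. Applied by Steers replicator to serial 2-fold peptide dilutions. Incubated overnight at 37 °C under 7% CO2. MIC = lowest concentration giving fewer than 10 colonies at 16-18 h.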

[34] = system: Staphylococcus epidermidis; experiment: Compound was tested for antibacterial activity at a concentration of 50 ug/mL against Staphylococcus epidermidis; type: functional; in short: as §3
[35] = system: Streptococcus pyogenes; experiment: Compound was tested for antibacterial activity against Streptococcus pyogenes; type: functional; in short: as §11
[36] = system: Staphylococcus epidermidis; experiment: (§12) Compound was tested for antibacterial activity at a concentration of 25 ug/mL against Staphylococcus epidermidis; type: functional; in short: as §3
[37] = system: Staphylococcus epidermidis; experiment: as §12; type: functional; in short: as §3; remark: listed apart in the source
[38] = system: Enterococcus faecalis; experiment: Compound was tested for antibacterial activity against Streptococcus faecalis at a concentration of 25 ug/mL; type: functional; in short: as §3
[39] = system: Escherichia coli; experiment: Compound was tested for enzyme activity at a concentration of 100 ug/mL against transaminase B; per mg of protein
In short: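 E. coli JSR-0 was grown at 37 °C in supplemented Davis-Mingioli medium (Met and Pro; Leu, Ile and Val), with sucrose or L-Ala in some cultures. Agent was added at about 100 Klett units and cells harvested after 30 min. The sonicated homogenate was run with Tris pH 7.8, pyridoxal phosphate and α-ketoglutarate; L-valine started transamination at 37 °C. Timed aliquots were derivatised with 2,4-DNPH, and α-ketoisovalerate hydrazone was read at A430 against a standard curve.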

[40] = system: Enterococcus faecalis; experiment: Compound was tested for antibacterial activity at a concentration of 500 ug/mL against Streptococcus faecalis; type: functional; in short: as §3
[41] = system: Staphylococcus aureus; experiment: (§13) Compound was tested for antibacterial activity against Staphylococcus aureus at a concentration of 25 ug/mL; type: functional; in short: as §3
[42] = system: Staphylococcus epidermidis; experiment: as §13; type: functional; in short: as §3
[43] = system: Escherichia coli; experiment: as §5; type: functional; in short: as §3; remark: listed apart in the source
[44] = system: Klebsiella aerogenes; experiment: Compound was tested for antibacterial activity at a concentration of 500 ug/mL against Enterobacter aerogenes; type: functional; in short: as §3

Q: Which results are given for `N[C@@H](CCl)C(=O)N[C@@H](CCl)C(=O)O`?
A: Activity [1]: 0.85 µM/min; Activity [2]: 0.19 µM/min; MIC [3]: > 100 µg/mL; MIC [4]: > 100 µg/mL; MIC [5]: > 100 µg/mL; MIC [6]: > 100 µg/mL; MIC [7]: 12.5 µg/mL (≈ 54.6 µM); MIC [8]: 3.12 µg/mL (≈ 13.6 µM); MIC [9]: >100 µg/mL; MIC ([9]; Escherichia coli, read-out: MIC): 50 µg/mL (≈ 218 µM); MIC [10]: > 100 µg/mL; MIC [11]: > 100 µg/mL; MIC [12]: 6.25 µg/mL (≈ 27.3 µM); MIC [13]: 6.25 µg/mL (≈ 27.3 µM); MIC [14]: > 100 µg/mL; MIC [15]: 12.5 µg/mL (≈ 54.6 µM); MIC [16]: > 100 µg/mL; MIC [17]: > 100 µg/mL; MIC [18]: > 100 µg/mL; MIC [19]: > 100 µg/mL; MIC [20]: 3.25 µg/mL (≈ 14.2 µM); MIC [21]: 1.56 µg/mL (≈ 6.81 µM); MIC [22]: > 100 µg/mL; MIC [23]: 3.12 µg/mL (≈ 13.6 µM); MIC [24]: > 100 µg/mL; MIC [25]: > 100 µg/mL; MIC [26]: 0.39 µg/mL (≈ 1.7 µM); MIC [27]: 0.05 µg/mL (≈ 0.218 µM); MIC [28]: 6.25 µg/mL (≈ 27.3 µM); MIC [29]: > 100 µg/mL; MIC [30]: > 100 µg/mL; MIC [31]: > 100 µg/mL; MIC [32]: > 100 µg/mL; MIC [33]: 1.56 µg/mL (≈ 6.81 µM); MIC [34]: 6.25 µg/mL (≈ 27.3 µM); MIC [35]: 3.12 µg/mL (≈ 13.6 µM); MIC [36]: 0.39 µg/mL (≈ 1.7 µM); MIC [37]: 0.05 µg/mL (≈ 0.218 µM); MIC [38]: > 100 µg/mL; Activity [39]: 0.13 µM/min and 0.11 µM/min; MIC [40]: > 100 µg/mL; MIC [41]: 0.05 µg/mL (≈ 0.218 µM); MIC [42]: 0.05 µg/mL (≈ 0.218 µM); MIC [43]: 3.12 µg/mL (≈ 13.6 µM); MIC [44]: > 100 µg/mL
